One block for each compound: values may come before it. Active and inactive are the calls of the source. The calls are words filed in the database; no cut-off is given here.
Key:
[1] = biological target: T1, beta-catenin-B-cell lymphoma 9 protein complex (Homo sapiens, UniProt P35222); assay: Competitive inhibition of wild type beta-catenin (unknown origin) expressed in Escherichia coli BL21 DE3 interaction with N-terminally biotinylated human BCL9 (350 to 375 residues) by alpha screen assay
T1 sequence (P35222 whole entry): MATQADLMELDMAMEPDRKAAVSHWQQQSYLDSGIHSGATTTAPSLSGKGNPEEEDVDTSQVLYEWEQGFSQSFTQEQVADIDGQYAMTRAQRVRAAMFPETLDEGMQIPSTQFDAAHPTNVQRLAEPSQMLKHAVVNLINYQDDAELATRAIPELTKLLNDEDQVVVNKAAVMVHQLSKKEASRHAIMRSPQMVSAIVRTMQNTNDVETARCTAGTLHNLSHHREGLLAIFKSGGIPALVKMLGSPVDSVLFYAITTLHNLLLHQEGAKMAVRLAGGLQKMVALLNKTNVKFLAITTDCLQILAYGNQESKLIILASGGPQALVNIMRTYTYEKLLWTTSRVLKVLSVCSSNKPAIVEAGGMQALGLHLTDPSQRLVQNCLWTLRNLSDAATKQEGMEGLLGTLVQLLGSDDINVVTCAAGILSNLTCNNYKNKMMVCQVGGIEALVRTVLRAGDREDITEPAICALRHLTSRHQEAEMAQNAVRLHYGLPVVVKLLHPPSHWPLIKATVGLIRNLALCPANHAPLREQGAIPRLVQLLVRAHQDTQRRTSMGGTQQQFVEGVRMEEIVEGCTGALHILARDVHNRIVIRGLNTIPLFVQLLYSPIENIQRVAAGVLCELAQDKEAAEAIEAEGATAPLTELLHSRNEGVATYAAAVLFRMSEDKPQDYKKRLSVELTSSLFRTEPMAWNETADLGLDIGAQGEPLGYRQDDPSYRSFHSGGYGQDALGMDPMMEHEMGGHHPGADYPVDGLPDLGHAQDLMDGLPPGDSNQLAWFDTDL
T1 sequence (O00512 whole entry): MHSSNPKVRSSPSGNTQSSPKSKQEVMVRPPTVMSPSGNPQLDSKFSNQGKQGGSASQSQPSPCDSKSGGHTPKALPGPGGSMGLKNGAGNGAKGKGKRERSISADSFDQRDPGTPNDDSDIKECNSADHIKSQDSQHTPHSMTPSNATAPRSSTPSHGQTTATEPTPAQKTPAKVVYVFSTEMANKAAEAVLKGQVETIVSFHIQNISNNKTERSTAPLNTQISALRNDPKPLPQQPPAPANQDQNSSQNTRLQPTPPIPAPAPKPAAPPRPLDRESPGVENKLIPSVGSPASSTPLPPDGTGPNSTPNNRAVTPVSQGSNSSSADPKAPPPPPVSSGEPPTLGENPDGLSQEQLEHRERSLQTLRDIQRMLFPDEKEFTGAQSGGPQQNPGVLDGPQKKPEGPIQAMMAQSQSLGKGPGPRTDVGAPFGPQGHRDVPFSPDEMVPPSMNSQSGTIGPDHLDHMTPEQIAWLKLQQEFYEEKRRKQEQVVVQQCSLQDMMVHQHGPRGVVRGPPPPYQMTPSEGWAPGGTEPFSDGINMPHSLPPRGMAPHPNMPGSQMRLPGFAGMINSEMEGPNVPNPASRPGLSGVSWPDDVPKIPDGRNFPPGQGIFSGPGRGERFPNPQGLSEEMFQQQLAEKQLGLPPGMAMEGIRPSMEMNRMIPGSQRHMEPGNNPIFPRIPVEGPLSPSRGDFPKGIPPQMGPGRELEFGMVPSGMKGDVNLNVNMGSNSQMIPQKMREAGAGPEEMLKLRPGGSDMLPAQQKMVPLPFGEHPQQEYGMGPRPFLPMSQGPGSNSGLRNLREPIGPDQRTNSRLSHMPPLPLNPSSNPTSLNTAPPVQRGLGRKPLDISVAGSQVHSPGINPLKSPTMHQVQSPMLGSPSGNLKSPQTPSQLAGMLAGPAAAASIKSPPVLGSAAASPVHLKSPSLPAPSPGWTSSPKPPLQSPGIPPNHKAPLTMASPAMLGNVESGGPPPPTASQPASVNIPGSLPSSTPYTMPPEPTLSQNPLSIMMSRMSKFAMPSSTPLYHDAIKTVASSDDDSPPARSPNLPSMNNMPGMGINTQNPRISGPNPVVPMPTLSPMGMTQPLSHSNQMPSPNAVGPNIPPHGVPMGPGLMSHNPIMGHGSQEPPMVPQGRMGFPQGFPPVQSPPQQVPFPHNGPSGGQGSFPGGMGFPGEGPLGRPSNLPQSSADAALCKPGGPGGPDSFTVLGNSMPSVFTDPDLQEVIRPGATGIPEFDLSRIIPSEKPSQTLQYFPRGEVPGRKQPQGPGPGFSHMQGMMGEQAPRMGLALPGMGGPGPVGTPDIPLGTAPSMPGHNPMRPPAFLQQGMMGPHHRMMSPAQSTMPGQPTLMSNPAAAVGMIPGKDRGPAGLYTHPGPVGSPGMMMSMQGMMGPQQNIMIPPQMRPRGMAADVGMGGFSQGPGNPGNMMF
Procedure, shortened: (§1)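 Competitive AlphaScreen binding assays run in parallel against wild-type β-catenin, one with the BCL9 partner and one with the E-cadherin partner; data given as mean ± standard deviation, n = 3.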

Homo sapiens = species: Homo sapiens; assay: Selectivity ratio of Ki for wild type beta-catenin (unknown origin)/ N-terminally biotinylated human BCL9 (350 to 375 residues) interaction to Ki for wild type beta-catenin (unknown origin)/N-terminally biotinylated human E-cadherin (824 to 887 residues) interaction
SW480 = assay: Cytotoxicity against Wnt-activated human SW480 cells assessed as reduction in cell viability after 72 hrs by MTS assay; format: functional, cell-based; conditions: SW480, 72 h
[2] = biological target: T2, Catenin beta-1 (Homo sapiens) (UniProt P35222); assay: Inhibition of beta-catenin (unknown origin) expressed in HEK293 cells up to 100 uM after 24 hrs by fopflash dual luciferase reporter gene assay; format: cell-based
T2 sequence (whole entry): T1 sequence (P35222 whole entry)
Procedure, shortened: (§2)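 HEK293 cells transfected with pcDNA3.1−β-catenin; TOPFlash reporter carries wild-type Tcf binding sites and FOPFlash carries mutant Tcf sites; luciferase activity read across a dose series; mean ± standard deviation, n = 2.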

[3] = biological target: T2, Catenin beta-1 (Homo sapiens); assay: Inhibition of beta-catenin (unknown origin) expressed in HEK293 cells after 24 hrs by topflash dual luciferase reporter gene assay; format: cell-based; procedure, shortened: as §2
[4] = Selectivity ratio of IC50 for human HEK293 cells to IC50 for human HCT116 cells; format: ADME, cell-based; conditions: HEK293 cells versus HCT116 cells, read-out: Ratio IC50
[5] = Competitive inhibition of N-terminally fluorescein-labeled human BCL9 (350 to 375 residues) interaction with beta-catenin D145A/E155A double mutant (138 to 686 residues) (unknown origin) expressed in Escherichia coli BL21 DE3 after 3 hrs by fluorescence polarization assay
A549 [6] = assay: Selectivity ratio of IC50 for human A549 cells to IC50 for human SW480 cells; format: functional
[7] = Competitive inhibition of N-terminally fluorescein-labeled human BCL9 (350 to 375 residues) interaction with beta-catenin D145A mutant (138 to 686 residues) (unknown origin) expressed in Escherichia coli BL21 DE3 after 3 hrs by fluorescence polarization assay
[8] = biological target: Cadherin-1/Transcription factor 7-like 2 (Homo sapiens, UniProt P12830+Q9NQB0); assay: Competitive inhibition of wild type beta-catenin (unknown origin) expressed in Escherichia coli BL21 DE3 interaction with N-terminally biotinylated human E-cadherin (824 to 887 residues) by alpha screen assay; procedure, shortened: as §1
Chain of Cadherin-1/Transcription factor 7-like 2 (Q9NQB0 whole entry, the tested form may be a part): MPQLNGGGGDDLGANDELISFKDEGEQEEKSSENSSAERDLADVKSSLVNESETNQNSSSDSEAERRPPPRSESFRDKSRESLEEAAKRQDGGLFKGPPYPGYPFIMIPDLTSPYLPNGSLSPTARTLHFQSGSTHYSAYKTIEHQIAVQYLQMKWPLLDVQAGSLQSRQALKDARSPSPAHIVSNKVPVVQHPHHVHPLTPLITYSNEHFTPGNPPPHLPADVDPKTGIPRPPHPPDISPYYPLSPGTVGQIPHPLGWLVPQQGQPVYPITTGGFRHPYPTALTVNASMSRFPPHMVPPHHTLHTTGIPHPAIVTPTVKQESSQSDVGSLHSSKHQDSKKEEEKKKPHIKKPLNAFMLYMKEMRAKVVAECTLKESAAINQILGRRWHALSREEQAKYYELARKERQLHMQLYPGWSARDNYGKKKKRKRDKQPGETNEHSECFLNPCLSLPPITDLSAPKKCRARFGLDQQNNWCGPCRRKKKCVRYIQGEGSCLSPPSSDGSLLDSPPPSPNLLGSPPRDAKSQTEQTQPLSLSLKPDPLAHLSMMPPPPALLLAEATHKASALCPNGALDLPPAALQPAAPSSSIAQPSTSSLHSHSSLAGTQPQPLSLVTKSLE
Chain of Cadherin-1/Transcription factor 7-like 2 (P12830 whole entry, the tested form may be a part): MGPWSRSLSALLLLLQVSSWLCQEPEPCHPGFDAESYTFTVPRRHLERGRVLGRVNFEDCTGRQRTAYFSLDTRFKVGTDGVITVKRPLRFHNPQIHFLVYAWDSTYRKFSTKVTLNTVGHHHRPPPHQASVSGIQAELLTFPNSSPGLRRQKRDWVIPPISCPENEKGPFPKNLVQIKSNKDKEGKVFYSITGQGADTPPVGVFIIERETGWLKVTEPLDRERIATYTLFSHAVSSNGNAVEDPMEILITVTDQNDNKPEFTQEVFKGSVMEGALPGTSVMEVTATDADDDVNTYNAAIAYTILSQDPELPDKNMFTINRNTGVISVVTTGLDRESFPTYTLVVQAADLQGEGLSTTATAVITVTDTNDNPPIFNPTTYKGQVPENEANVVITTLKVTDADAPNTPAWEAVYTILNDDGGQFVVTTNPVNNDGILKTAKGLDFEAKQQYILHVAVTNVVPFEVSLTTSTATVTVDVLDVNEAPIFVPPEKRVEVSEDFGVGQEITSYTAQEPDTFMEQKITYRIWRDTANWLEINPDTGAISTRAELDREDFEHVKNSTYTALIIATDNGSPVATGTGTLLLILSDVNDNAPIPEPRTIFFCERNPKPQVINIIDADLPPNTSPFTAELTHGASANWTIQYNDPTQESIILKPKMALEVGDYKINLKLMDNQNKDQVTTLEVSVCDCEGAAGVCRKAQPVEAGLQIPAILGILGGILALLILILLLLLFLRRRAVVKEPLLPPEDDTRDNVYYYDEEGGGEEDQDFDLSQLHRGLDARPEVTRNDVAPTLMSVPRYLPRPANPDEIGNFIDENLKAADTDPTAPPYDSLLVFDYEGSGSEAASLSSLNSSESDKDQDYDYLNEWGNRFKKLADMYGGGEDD

[9] = Competitive inhibition of N-terminally fluorescein-labeled human BCL9 (350 to 375 residues) interaction with beta-catenin E155A mutant (138 to 686 residues) (unknown origin) expressed in Escherichia coli BL21 DE3 after 3 hrs by fluorescence polarization assay
A549 [10] = assay: Cytotoxicity against Wnt-signaling latent human A549 cells assessed as reduction in cell viability after 72 hrs by MTS assay; format: functional, cell-based; conditions: A549, 72 h
HEK293 = assay: Cytotoxicity against HEK293 cells assessed as reduction in cell viability after 72 hrs by MTS assay; format: cell-based; conditions: Homo sapiens, HEK293, 72 h
A549 [11] = assay: Selectivity ratio of IC50 for human A549 cells to IC50 for human HCT116 cells; format: functional
[12] = Selectivity ratio of IC50 for HEK293 cells to IC50 for human SW480 cells; format: ADME, cell-based; conditions: HEK293 cells versus SW480 cells, read-out: Ratio IC50
[13] = Cytotoxicity against Wnt-activated human HCT116 cells assessed as reduction in cell viability after 72 hrs by MTS assay; format: functional, cell-based; conditions: HCT-116, 72 h

SMILES: CC(C)c1cc2c(c(O)c1O)[C@@]1(C(=O)O)CCCC(C)(C)[C@@H]1CC2 [CARNOSIC ACID]
Ki [1]: 5.3 µM

SMILES: CC1(C)CCC(c2cc(C(=O)N3CCN(C(=O)c4cc(F)cc(N5CCNCC5)c4)CC3)ccc2O[C@H]2CCNC2)CC1
Ki [1]: 70 µM

SMILES: CCC1CCC(c2cc(C(=O)N3CCN(C(=O)c4cc(F)cc(N5CCNCC5)c4)CC3)ccc2O[C@H]2CCNC2)CC1 (stereo partly specified)
Ki [1]: 170 µM

SMILES: O=C(Nc1ccc(OC2CCNC2)c(-c2ccc(F)cc2)c1)c1ccc(O[C@H]2CCNC2)c(-c2ccc(F)c(F)c2)c1 (stereo partly specified)
Ratio Ki (Homo sapiens): 125
Ki [1]: 2.1 µM

SMILES: O=C(c1cc(F)cc(N2CCNCC2)c1)N1CCN(C(=O)c2ccc(O[C@H]3CCNC3)c(-c3ccc(F)cc3)c2)CC1
IC50 (SW480): 86 µM

SMILES: NCCc1cc(F)cc(C(=O)N2CCN(C(=O)c3cnc(O[C@H]4CCNC4)c(-c4ccc(F)cc4)c3)CC2)c1
Ki [1]: > 500 µM

Further lines, with some results ahead:

Ki [1]: 20 µM
SMILES: O=C(c1cc(F)cc(C2CCNCC2)c1)N1CCN(C(=O)c2ccc(O[C@H]3CCNC3)c(-c3ccc(F)cc3)c2)CC1

Ki [1]: 53 µM
SMILES: O=C(c1cc(F)cc(N2CCNCC2)c1)N1CCN(C(=O)c2ccc(O[C@H]3CCNC3)c(C3CCCC3)c2)CC1

Ki [1]: 45 µM
SMILES: O=C(c1cc(F)cc(N2CCNCC2)c1)N1CCN(C(=O)c2ccc(O[C@H]3CCNC3)c(C3CCC(F)(F)CC3)c2)CC1

inhibition [2]: inactive
inhibition [3]: Dose-dependent effect
IC50 [8]: 550 µM
Ki [8]: 510 µM
IC50 [1]: 5.6 µM
SMILES: Cl.Cl.O=C(c1cc(F)cc(N2CCNCC2)c1)N1CCN(C(=O)c2ccc(O[C@H]3CCNC3)c(C3CCCCC3)c2)CC1
selectivity ratio [4]: 3
Ki [5]: 53 µM
IC50 (SW480): 22 µM
Ratio IC50 (A549 [6]): >10
Ki [7]: 29 µM
Ki [9]: 39 µM
IC50 (A549 [10]): 300 µM
IC50 (HEK293): 130 µM
Ratio IC50 (A549 [11]): >10
selectivity ratio [12]: 3
IC50 [13]: 26 µM

inhibition [3]: Dose-dependent effect
Ki [1]: 16 µM
SMILES: Cl.Cl.O=C(c1cc(F)cc(N2CCNCC2)c1)N1CCN(C(=O)c2ccc(O[C@H]3CCNC3)c(C3CCC(C(F)(F)F)CC3)c2)CC1 (stereo partly specified)
selectivity ratio [4]: 3
IC50 (SW480): 44 µM
Ratio IC50 (A549 [6]): >10
IC50 (A549 [10]): > 400 µM
IC50 (HEK293): 130 µM
Ratio IC50 (A549 [11]): >10
selectivity ratio [12]: 3
IC50 [13]: 39 µM

Source: ChEMBL document CHEMBL3817780, “Structure-Based Design of 1,4-Dibenzoylpiperazines as β-Catenin/B-Cell Lymphoma 9 Protein-Protein Interaction Inhibitors” (ACS Med Chem Lett, 2016)
